Key:
[1] = species on record: Rattus norvegicus; test: Concentration required to produce 50% block in avoidance responding in conditioned avoidance response test in rat; type: functional
In short: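 Trained rats in shelf-jump and/or discrete-trial conditioned avoidance paradigms. Drug given ip or po to at least five rats per dose, with a control session before each drug run. Trials without avoidance (avoidance block) were counted per dose as a percentage of total trials, with control set at 100%. AB50 was taken from a least-squares dose-effect regression line.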

[2] = biological target: D(2) dopamine receptor (Rattus norvegicus) (UniProt P61169); test: In vitro inhibition of [3H]spiperone binding to Dopamine receptor D2 from rat brain limbic tissue at 10 uM; type: tissue-based; conditions: Limbic system
[3] = tested on: Rattus norvegicus; test: Concentration required to produce 50% block in avoidance responding in conditioned avoidance response test in rat following peroral administration; type: functional
In short: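 Previously trained rats were given compound po at pretreatment time to at least five rats per dose in a conditioned avoidance paradigm (shelf-jump or discrete trial). A control session preceded each drug run. Trials without avoidance were counted as a % of total trials, with control set at 100%. AB50 came from a least-squares dose-effect regression line.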

[4] = biological target: T1, 5-hydroxytryptamine receptor 1A (Rattus norvegicus, UniProt P19327); test: In vitro inhibition of [3H]-8-hydroxy-2-(di-n-propylamino)tetralin binding to 5-hydroxytryptamine 1A receptor from rat hippocampal tissue.
T1 sequence (P19327 whole entry): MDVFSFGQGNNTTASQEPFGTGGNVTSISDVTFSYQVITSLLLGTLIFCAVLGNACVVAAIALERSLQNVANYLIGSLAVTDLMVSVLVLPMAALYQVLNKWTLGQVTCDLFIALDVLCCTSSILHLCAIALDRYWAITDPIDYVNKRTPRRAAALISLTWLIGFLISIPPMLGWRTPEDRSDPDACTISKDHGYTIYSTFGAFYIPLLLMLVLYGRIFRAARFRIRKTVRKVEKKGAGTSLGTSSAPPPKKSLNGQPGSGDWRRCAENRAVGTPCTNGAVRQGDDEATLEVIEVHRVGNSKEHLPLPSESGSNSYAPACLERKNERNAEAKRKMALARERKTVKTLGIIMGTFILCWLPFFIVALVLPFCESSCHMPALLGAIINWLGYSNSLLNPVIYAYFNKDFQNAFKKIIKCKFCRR

[5] = Ratio of ED50 stereotyped behavior in mice; type: functional
[6] = biological target: D(2) dopamine receptor (Rattus norvegicus, UniProt P61169); test: In vitro inhibition of [3H]spiperone binding to Dopamine receptor D2 from rat brain limbic tissue; type: tissue-based, Limbic system
In short: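 Limbic tissue (nucleus accumbens, septum, olfactory tubercle) from Sprague-Dawley rats, washed membranes at 0.2-0.3 mg protein. Incubated with 0.3 nM [3H]spiroperidol and a range of drug concentrations, 10 min at 37 °C, in Tris buffer pH 7.1 with NaCl, KCl, CaCl2, ascorbate and pargyline. Filtered through GF/B and counted by scintillation. Nonspecific binding defined with 1 μM (+)-butaclamol.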

[7] = tested on: Mus musculus; test: Inhibition of apomorphine induced stereotyped behavior in mice after intraperitoneal administration; type: functional; conditions: ip
In short: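 Male CF-1 mice (20-25 g, acclimated ≥3 days) received ip compound in 0.25% Tween 80 at 1, 10, 30 and 60 mg/kg (six/dose), alongside vehicle controls. After 30 min they were challenged with apomorphine 1 mg/kg sc. Stereotypy was scored every 5 min and totaled over the 30-min session.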

[8] = tested on: Mus musculus; test: Inhibition of apomorphine induced stereotyped behavior (i.p.); type: functional; conditions: ip
[9] = biological target: D(2) dopamine receptor (Rattus norvegicus) (UniProt P61169); test: In vitro inhibition of [3H]spiperone binding to dopamine receptor D2 from rat brain limbic tissue at 1 uM; type: tissue-based; conditions: Limbic system
[10] = tested on: Mus musculus; test: Inhibition of apomorphine induced climbing behavior in mice after intraperitoneal administration; type: functional; conditions: ip
In short: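 Male CF-1 mice (20-25 g), acclimated at least 3 days, received compound in 0.25% Tween 80 ip at 1, 10, 30 and 60 mg/kg (six/dose) or vehicle. 30 min later they were challenged with apomorphine 1 mg/kg sc. Climbing was scored every 5 min and totaled over 30 min.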

[11] = biological target: T2, 5-hydroxytryptamine receptor 1A (Rattus norvegicus) (UniProt P19327); test: In vitro inhibition of [3H]-8-hydroxy-2-(di-n-propylamino)tetralin binding to 5-hydroxytryptamine 1A receptor from rat hippocampal tissue at 1 uM; conditions: Hippocampus
T2 sequence (whole entry): T1 sequence (P19327 whole entry)

[12] = biological target: T2, 5-hydroxytryptamine receptor 1A (Rattus norvegicus); test: In vitro inhibition of [3H]-8-hydroxy-2-(di-n-propylamino)tetralin binding to 5-hydroxytryptamine 1A receptor from rat hippocampal tissue; conditions: Hippocampus; concentration not given here

Chain of D(2) dopamine receptor (Rattus norvegicus) (P61169 whole entry): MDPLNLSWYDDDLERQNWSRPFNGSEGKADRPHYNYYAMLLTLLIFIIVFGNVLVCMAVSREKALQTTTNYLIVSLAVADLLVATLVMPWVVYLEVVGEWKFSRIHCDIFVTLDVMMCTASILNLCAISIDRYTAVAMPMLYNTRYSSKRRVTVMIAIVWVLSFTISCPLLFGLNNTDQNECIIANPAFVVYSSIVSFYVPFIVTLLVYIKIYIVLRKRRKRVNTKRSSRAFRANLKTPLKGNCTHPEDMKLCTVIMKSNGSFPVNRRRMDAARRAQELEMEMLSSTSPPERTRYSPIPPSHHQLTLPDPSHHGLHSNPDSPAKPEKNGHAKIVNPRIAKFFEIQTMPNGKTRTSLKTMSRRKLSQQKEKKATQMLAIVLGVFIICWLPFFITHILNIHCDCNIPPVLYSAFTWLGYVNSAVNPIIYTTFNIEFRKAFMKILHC
Chain of D(2) dopamine receptor (P61169 whole entry): as above

Row | inhibition [9] [%] | SMILES | AB50 [1] [mg/kg] | Ratio [5] | ED50 [7] [mg/kg] | also measured
1 | 33 | Cl.O=C1C2C3C=CC(C4CC34)C2C(=O)N1CCCCN1CCN(c2cnccn2)CC1 (configuration not stated) | 49 | 2.35 | 33 | inhibition [11]: 68%; ED50 [10]: 14 mg/kg
2 | 65 | Cl.O=C1C2C3C=CC(C4CCC34)C2C(=O)N1CCCCN1CCN(c2ccc(C(F)(F)F)cn2)CC1 (configuration not stated) | >40 | – | – | inhibition [12]: 72%

Continued, compound first:

Row | SMILES | inhibition [9] [%] | AB50 [1] [mg/kg] | Ratio [5] | ED50 [7] [mg/kg] | also measured
3 | CC(C)=C1C2C=CC1C1C(=O)N(CCCCN3CCN(c4ncccn4)CC3)C(=O)C21.Cl (configuration not stated) | – | >40 | – | – | inhibition [2]: 50%
4 | O=C1c2ccccc2S(=O)(=O)N1CCCCN1CCN(c2ncccn2)CC1 [IPSAPIRONE] | – | 19 | – | – | AB50 [3]: 42 mg/kg; Ki [4]: 10 nM
5 | COc1ccccc1N1CCN(CCCCN2C(=O)C3C4C=CC(C5CC45)C3C2=O)CC1.Cl (configuration not stated) | – | 40 | 1 | 10 | Ki [6]: 16 nM; Ki [4]: 1.3 nM; ED50 [8]: 10 mg/kg
6 | Cl.O=C1C2C3C=CC(C4CCC34)C2C(=O)N1CCCCN1CCN(c2cnccn2)CC1 (configuration not stated) | 48 | 60 | 2.1 | 32 | ED50 [10]: 15 mg/kg
7 | O=C1CC2(CCCC2)CC(=O)N1CCCCN1CCN(c2ncccn2)CC1 [BUSPIRONE] | – | 5 | – | – | AB50 [3]: 32 mg/kg

— ChEMBL document CHEMBL1124154, “Polycyclic aryl- and heteroarylpiperazinyl imides as 5-HT1A receptor ligands and potential anxiolytic agents: synthesis and structure-activity relationship studies” (J Med Chem, 1988)
